The source made the active and inactive calls. The rule behind the calls is not given here.
Columns and labels:
Rattus norvegicus = assay: In vivo inhibition of SCD1 in Lewis rat liver microsome at 15 mg/kg, ip administered qd for 2 days; format: functional; conditions: 48 h, route intraperitoneal
Outline: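 Lewis rats fed high-carbohydrate diet for one week, fasted 4 h, then dosed orally (0.1–1 mg/kg in 0.2% Tween 20/1% CMC; n = 4), killed 4 h later; ip arm 15 mg/kg once daily for two days. Liver microsomes prepared, SCD1 activity measured by tritiated water release from [9,10-3H]stearoyl-CoA. Mean ± SD of at least four rats.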

[1] = biological target: Acyl-CoA 6-desaturase (Rattus norvegicus) (UniProt Q9Z122); assay: Inhibition of delta6 desaturase in Sprague-Dawley rat liver microsome using cis,cis-9,12-octadecadienoic acid substrate at 10 uM
Chain of Acyl-CoA 6-desaturase (Rattus norvegicus) (Q9Z122 whole entry, looked up): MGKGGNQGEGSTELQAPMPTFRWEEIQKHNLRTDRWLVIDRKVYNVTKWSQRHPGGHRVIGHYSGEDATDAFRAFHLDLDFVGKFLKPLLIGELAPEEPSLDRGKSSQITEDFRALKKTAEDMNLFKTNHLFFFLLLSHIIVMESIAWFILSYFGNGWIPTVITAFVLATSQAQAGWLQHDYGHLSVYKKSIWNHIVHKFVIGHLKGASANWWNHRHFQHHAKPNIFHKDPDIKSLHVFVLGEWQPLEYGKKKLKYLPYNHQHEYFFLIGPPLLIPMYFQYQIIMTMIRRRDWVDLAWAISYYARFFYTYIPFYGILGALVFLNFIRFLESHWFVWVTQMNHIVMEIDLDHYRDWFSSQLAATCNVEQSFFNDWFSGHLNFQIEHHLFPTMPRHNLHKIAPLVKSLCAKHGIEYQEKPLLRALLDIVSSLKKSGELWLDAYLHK

[2] = biological target: Acyl-CoA (8-3)-desaturase (Rattus norvegicus) (UniProt Q920R3); assay: Inhibition of delta5 desaturase in Sprague-Dawley rat liver microsome at 10 uM; format: microsomes
Chain of Acyl-CoA (8-3)-desaturase (Rattus norvegicus) (Q920R3 whole entry, looked up): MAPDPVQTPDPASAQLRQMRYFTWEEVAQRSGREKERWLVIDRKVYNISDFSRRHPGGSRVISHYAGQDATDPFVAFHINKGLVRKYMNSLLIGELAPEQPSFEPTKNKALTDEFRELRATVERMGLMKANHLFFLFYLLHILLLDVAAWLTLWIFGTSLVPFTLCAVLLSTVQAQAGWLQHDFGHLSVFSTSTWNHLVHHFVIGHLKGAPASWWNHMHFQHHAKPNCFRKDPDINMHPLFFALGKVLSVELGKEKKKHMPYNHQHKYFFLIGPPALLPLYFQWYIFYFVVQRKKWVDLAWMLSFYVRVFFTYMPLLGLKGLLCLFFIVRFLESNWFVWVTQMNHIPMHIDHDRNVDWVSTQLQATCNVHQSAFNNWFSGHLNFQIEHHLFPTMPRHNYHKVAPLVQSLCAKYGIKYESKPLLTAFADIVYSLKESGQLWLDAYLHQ

[3] = Apparent permeability from apical to basolateral side in human Caco2 cells; format: ADME, cell-based; conditions: Caco-2
Outline: (§1)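 Caco-2 monolayers; apparent permeability a-to-b and b-to-a reported in 10⁻⁶ cm/s.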

[4] = Apparent permeability from basolateral to apical side in human Caco2 cells; format: ADME, cell-based; conditions: Caco-2; outline: as §1
[5] = Metabolic stability in rat liver microsome after 30 mins by LC/MS/MS analysis; format: ADME; conditions: liver microsomes, read-out: Stability
Outline: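 Compound incubated 30 min with rat liver microsomes; percent parent remaining by LC/MS/MS.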

Acyl-CoA desaturase 1 = biological target: T1, Acyl-CoA desaturase 1 (Mus musculus, UniProt P13516); assay: Inhibition of SCD1 in ICR mouse liver microsome using [9,10 3H]- stearoyl-Coenzyme A substrate assessed as decreased production of tritiated water after 20 min by scintillation counting analysis
T1 sequence (P13516 whole entry): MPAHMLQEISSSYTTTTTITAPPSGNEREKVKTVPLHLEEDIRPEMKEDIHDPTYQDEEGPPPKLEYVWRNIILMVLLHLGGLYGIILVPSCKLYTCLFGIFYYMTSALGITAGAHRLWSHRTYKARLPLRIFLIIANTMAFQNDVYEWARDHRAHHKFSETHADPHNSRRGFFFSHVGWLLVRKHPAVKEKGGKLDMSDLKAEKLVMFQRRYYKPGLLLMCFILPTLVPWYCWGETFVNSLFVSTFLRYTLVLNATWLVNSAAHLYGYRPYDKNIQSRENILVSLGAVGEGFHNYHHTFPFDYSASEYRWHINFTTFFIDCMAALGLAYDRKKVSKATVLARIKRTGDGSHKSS

Stearoyl-CoA desaturase = biological target: T2, Stearoyl-CoA desaturase (Homo sapiens, UniProt O00767); assay: Inhibition of SCD1 in human HepG2 cells using [14C]-stearate substrate assessed as decreased production of [14C]-oleic acid after 24 hrs; format: cell-based
T2 sequence (O00767 whole entry): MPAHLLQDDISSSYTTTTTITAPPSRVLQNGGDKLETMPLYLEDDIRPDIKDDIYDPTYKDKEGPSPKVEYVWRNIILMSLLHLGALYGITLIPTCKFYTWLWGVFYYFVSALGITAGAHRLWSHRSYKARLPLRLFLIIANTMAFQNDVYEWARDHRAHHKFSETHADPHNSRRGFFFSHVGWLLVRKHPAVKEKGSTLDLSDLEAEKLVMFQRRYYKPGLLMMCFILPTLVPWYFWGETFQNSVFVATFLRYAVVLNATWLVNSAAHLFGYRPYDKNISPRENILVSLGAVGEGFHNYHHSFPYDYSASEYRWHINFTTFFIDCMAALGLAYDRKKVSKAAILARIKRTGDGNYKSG

Compound | inhibition in vivo at 15 mg/kg (Rattus norvegicus) [%] | inhibition [1] | inhibition [2] | Papp A→B [3] [×10⁻⁶ cm/s] | Papp B→A [4] [×10⁻⁶ cm/s] | remaining at 0.5 h [5] [%] | IC50 (Acyl-CoA desaturase 1) [nM] | IC50 (Stearoyl-CoA desaturase) [nM]
O=C(NC[C@@H](O)c1ccccc1)c1ccc(N2CCN(C(=O)c3ccccc3C(F)(F)F)CC2)nn1 | > 60 | inactive | inactive | 23 | 29 | 82 | – | –
CC(C)CCNC(=O)c1cnc(N2CCN(C(=O)c3ccccc3C(F)(F)F)CC2)cn1 | – | – | – | – | – | – | > 10000 | –
CN(C)c1ccccc1C(=O)N1CCN(c2ccc(C(=O)NCCC3CC3)nn2)CC1 | – | – | – | – | – | – | 920 | –
O=C(NC[C@H](O)c1ccccc1)c1ccc(N2CCN(C(=O)c3ccccc3C(F)(F)F)CC2)nn1 | – | inactive | inactive | 22 | 28 | 92 | – | –
O=C(NCc1nccs1)c1ccc(N2CCN(C(=O)c3ccccc3C(F)(F)F)CC2)nn1 | – | inactive | inactive | 29 | 29 | 79 | 32 | –
O=C(NCCc1ccccc1)c1ccc(N2CCN(C(=O)c3ccccc3C(F)(F)F)CC2)nn1 | – | inactive | inactive | 16 | 15 | 56 | – | –
CCCCCCCNC(=O)c1ccc(N2CCN(C(=O)c3ccccc3C(F)(F)F)CC2)nn1 | – | inactive | inactive | – | – | – | 18 | –
O=C(NCc1ccn[nH]1)c1ccc(N2CCN(C(=O)c3ccccc3C(F)(F)F)CC2)nn1 | – | – | – | – | – | – | > 1000 | –
O=C(NCCC1CC1)c1ccc(N2CCN(C(=O)c3cnc(Cl)nc3C(F)(F)F)CC2)nn1 | – | inactive | inactive | – | – | – | 321 | 5870
O=C(NCCC1CC1)c1ccc(N2CCN(C(=O)c3cc(Cl)ccc3Cl)CC2)nn1 | – | inactive | inactive | – | – | – | 34 | 101
CCOCCNC(=O)c1ccc(N2CCN(C(=O)c3ccccc3C(F)(F)F)CC2)nn1 | – | – | – | – | – | – | 1250 | –
N#Cc1ccccc1C(=O)N1CCN(c2ccc(C(=O)NCCC3CC3)nn2)CC1 | – | – | – | – | – | – | > 1000 | –
CCCCCCNC(=O)c1ncc(N2CCN(C(=O)c3ccccc3C(F)(F)F)CC2)cn1 | – | – | – | – | – | – | 1200 | –
O=C(NCc1ncco1)c1ccc(N2CCN(C(=O)c3ccccc3C(F)(F)F)CC2)nn1 | – | – | – | – | – | – | 500 | –
O=C(NCCC1CC1)c1ccc(N2CCN(C(=O)c3cc(F)ccc3Cl)CC2)nn1 | – | inactive | inactive | 28 | 29 | 66 | 62 | 192
CC(C)(O)CCNC(=O)c1ccc(N2CCN(C(=O)c3ccccc3C(F)(F)F)CC2)nn1 | – | – | – | – | – | – | 10000 | –
CC(C)CCNC(=O)c1cnc(N2CCN(C(=O)c3ccccc3C(F)(F)F)CC2)nc1 | – | – | – | – | – | – | > 10000 | –
O=C(NCCC1CC1)c1ccc(N2CCN(C(=O)c3ccccc3C(=O)O)CC2)nn1 | – | – | – | – | – | – | > 10000 | –
O=C(NCCCCC1CC1)c1ccc(N2CCN(C(=O)c3ccccc3C(F)(F)F)CC2)nn1 | – | inactive | inactive | 13 | 17 | 42 | – | –
O=C(NCCC1CC1)c1ccc(N2CCN(C(=O)c3cccc(F)c3C(F)(F)F)CC2)nn1 | – | inactive | inactive | 20 | 26 | 72 | 58 | –
CC(C(=O)N1CCN(c2ccc(C(=O)NCCC3CC3)nn2)CC1)(C(F)(F)F)C(F)(F)F | – | inactive | inactive | – | – | – | 113 | 119
CCCCCNC(=O)c1ccc(N2CCN(C(=O)c3ccccc3C(F)(F)F)CC2)nn1 | – | inactive | inactive | 22 | 22 | 49 | 25 | –
O=C(NCCC1CC1)c1ccc(N2CCN(C(=O)c3ccoc3C(F)(F)F)CC2)nn1 | – | inactive | inactive | – | – | – | – | 290
CC(CNC(=O)c1ccc(N2CCN(C(=O)c3ccccc3C(F)(F)F)CC2)nn1)c1ccccc1 (configuration not stated) | – | inactive | inactive | – | – | – | 150 | –

Compound | inhibition in vivo at 15 mg/kg (Rattus norvegicus) [%] | inhibition [1] | inhibition [2] | Papp A→B [3] [×10⁻⁶ cm/s] | Papp B→A [4] [×10⁻⁶ cm/s] | remaining at 0.5 h [5] [%] | IC50 (Acyl-CoA desaturase 1) [nM] | IC50 (Stearoyl-CoA desaturase) [nM]
O=C(NCCC1CC1)c1ccc(N2CCN(C(=O)c3cc(F)ccc3F)CC2)nn1 | – | – | – | – | – | – | 3110 | –
O=C(NCCC1CC1)c1ccc(N2CCN(C(=O)/C=C\C(F)(F)F)CC2)nn1 | – | – | – | – | – | – | > 10000 | –
CC(C)CCNC(=O)c1ccc(N2CCN(C(=O)c3ccccc3C(F)(F)F)CC2)nc1 | – | – | – | – | – | – | 78 | –
CC(C)CCNC(=O)c1ccc(N2CCN(C(=O)c3ccccc3C(F)(F)F)CC2)cn1 | – | – | – | – | – | – | 220 | –
COc1ccc(F)cc1C(=O)N1CCN(c2ccc(C(=O)NCCC3CC3)nn2)CC1 | – | – | – | – | – | – | 710 | –
O=C(NCCC1CC1)c1ccc(N2CCN(C(=O)C3CC3C(F)(F)F)CC2)nn1 (configuration not stated) | – | – | – | – | – | – | > 1000 | –
Cc1cnc(CNC(=O)c2ccc(N3CCN(C(=O)c4ccccc4C(F)(F)F)CC3)nn2)cn1 | – | inactive | inactive | – | – | – | 33 | –
O=C(NCCCC1CC1)c1ccc(N2CCN(C(=O)c3ccccc3C(F)(F)F)CC2)nn1 | > 60 | inactive | inactive | 32 | 30 | 63 | 34 | –
CN(C)c1ccc(Cl)c(C(=O)N2CCN(c3ccc(C(=O)NCCC4CC4)nn3)CC2)c1 | – | – | – | – | – | – | > 10000 | –
CCCCCCNC(=O)c1ccc(N2CCN(C(=O)c3ccccc3C(F)(F)F)CC2)nn1 | – | inactive | inactive | 20 | 18 | 14 | 21 | –
Cc1ccc(C)c(C(=O)N2CCN(c3ccc(C(=O)NCCC4CC4)nn3)CC2)c1 | – | – | – | – | – | – | 942 | –
O=C(NCc1ccc(C(F)(F)F)o1)c1ccc(N2CCN(C(=O)c3ccccc3C(F)(F)F)CC2)nn1 | – | inactive | inactive | 18 | 18 | 78 | 31 | –
O=C(Nc1ccccn1)c1ccc(N2CCN(C(=O)c3ccccc3C(F)(F)F)CC2)nn1 | – | – | – | – | – | – | 1400 | –
O=C(NCCC1CC1)c1ccc(N2CCN(C(=O)c3ccccc3F)CC2)nn1 | – | – | – | – | – | – | > 1000 | –
O=C(NCc1cocn1)c1ccc(N2CCN(C(=O)c3ccccc3C(F)(F)F)CC2)nn1 | – | – | – | – | – | – | 272 | –
O=C(NCc1ccccn1)c1ccc(N2CCN(C(=O)c3ccccc3C(F)(F)F)CC2)nn1 | – | – | – | – | – | – | 352 | –
O=C(NCCC1CC1)c1ccc(N2CCN(C(=O)c3ccc(F)cc3C(F)(F)F)CC2)nn1 | > 60 | inactive | inactive | 22 | 22 | 69 | 21 | –
CC1CCCCC1C(=O)N1CCN(c2ccc(C(=O)NCCC3CC3)nn2)CC1 (configuration not stated) | – | – | – | – | – | – | 680 | –
COc1ccc(Br)c(C(=O)N2CCN(c3ccc(C(=O)NCCCc4ccccc4)cn3)CC2)c1 | – | – | – | – | – | – | 5100 | –
O=C(Nc1ccccc1)c1ccc(N2CCN(C(=O)c3ccccc3C(F)(F)F)CC2)nn1 | – | inactive | inactive | 13 | 10 | 9 | 83 | –
O=C(NCc1ccccc1)c1ccc(N2CCN(C(=O)c3ccccc3C(F)(F)F)CC2)nn1 | – | inactive | inactive | 34 | 34 | 97 | 6 | –
Cc1ccc(CNC(=O)c2ccc(N3CCN(C(=O)c4ccccc4C(F)(F)F)CC3)nn2)o1 | < 30 | inactive | inactive | 25 | 23 | 37 | 15 | –
O=C(NCCCc1ccccc1)c1ccc(N2CCN(C(=O)c3ccccc3C(F)(F)F)CC2)nn1 | – | inactive | inactive | – | – | – | 69 | –

Source: ChEMBL document CHEMBL2311383, “Discovery of piperazin-1-ylpyridazine-based potent and selective stearoyl-CoA desaturase-1 inhibitors for the treatment of obesity and metabolic syndrome” (J Med Chem, 2013)
